Assay results as given in ChEMBL document CHEMBL3785062, “Preparation and Evaluation of Radiolabeled Antibody Recruiting Small Molecules That Target Prostate-Specific Membrane Antigen for Combined Radiotherapy and Immunotherapy” (J Med Chem, 2016).

Assays:
[1] = Ratio of drug level in tumor to blood in human LNCAP cells xenografted NCR nu/nu mouse at 0.19 to 0.36 MBq, iv at 1 hr; format: ADME, organism-based
Procedure, shortened: (§1)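 NCr nu/nu male mice carrying subcutaneous right-flank LNCaP xenografts (2 × 10^6 cells in Matrigel:DPBS), used 4–7 weeks after inoculation. Tail-vein injection of 0.19–0.36 MBq 125I tracer in 0.9% saline. Killed at 1 and 6 h; tissues collected and counted, expressed as %ID/g ± SEM. Group sizes n = 2–3.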

[2] = Drug uptake in gall bladder of human LNCAP cells xenografted NCR nu/nu mouse at 0.19 to 0.36 MBq, iv at 6 hrs; format: ADME, organism-based; procedure, shortened: as §1
[3] = Chemical stability in solid state at -10 degC; format: physicochemical
[4] = Stability of compound in saline up to 48 hrs; format: physicochemical; conditions: buffer
[5] = test system: LNCaP; assay: Drug internalization in PSMA expressing human LNCAP cells at 10 nM incubated for 2 hrs at 4 degC measured for 10 mins by gamma counting analysis; format: ADME, cell-based; conditions: 0.01 µM
[6] = Ratio of drug level in tumor to blood in human LNCAP cells xenografted NCR nu/nu mouse at 0.19 to 0.36 MBq, iv at 6 hrs; format: ADME, organism-based; procedure, shortened: as §1
[7] = Drug uptake in thyroid gland of human LNCAP cells xenografted NCR nu/nu mouse at 0.19 to 0.36 MBq, iv at 1 to 6 hrs; format: ADME, organism-based; conditions: in vivo; procedure, shortened: as §1
[8] = test system: LNCaP; assay: Drug internalization in PSMA expressing human LNCAP cells at 10 nM incubated for 2 hrs at 37 degC measured for 10 mins by gamma counting analysis; format: ADME, cell-based; conditions: 0.01 µM
[9] = Drug uptake in gall bladder of human LNCAP cells xenografted NCR nu/nu mouse at 0.19 to 0.36 MBq, iv at 1 hr; format: ADME, organism-based; conditions: in vivo; procedure, shortened: as §1
[10] = test system: Tumour; assay: Drug uptake in tumor of human LNCAP cells xenografted NCR nu/nu mouse at 0.19 to 0.36 MBq, iv at 1 hr; format: ADME, organism-based, Neoplasm; conditions: in vivo; procedure, shortened: as §1
[11] = test system: Tumour; assay: Drug uptake in tumor of human LNCAP cells xenografted NCR nu/nu mouse at 0.19 to 0.36 MBq, iv at 6 hrs; format: ADME, organism-based, Neoplasm; conditions: in vivo; procedure, shortened: as §1
[12] = test system: LNCaP; assay: Drug internalization in PSMA expressing human LNCAP cells at 5 nM incubated for 2 hrs at 37 degC measured for 10 mins by gamma counting analysis; format: ADME, cell-based; conditions: 0.005 µM
[13] = test system: LNCaP; assay: Drug internalization in PSMA expressing human LNCAP cells at 5 nM incubated for 2 hrs at 4 degC measured for 10 mins by gamma counting analysis; format: ADME, cell-based; conditions: 0.005 µM
[14] = test system: Kidney; assay: Drug uptake in kidney of human LNCAP cells xenografted NCR nu/nu mouse at 0.19 to 0.36 MBq, iv at 1 hr; format: ADME, organism-based; conditions: in vivo; procedure, shortened: as §1
[15] = Drug uptake in small intestine of human LNCAP cells xenografted NCR nu/nu mouse at 0.19 to 0.36 MBq, iv at 6 hrs; format: ADME, organism-based; conditions: in vivo; procedure, shortened: as §1
[16] = Drug uptake in small intestine of human LNCAP cells xenografted NCR nu/nu mouse at 0.19 to 0.36 MBq, iv at 1 hr; format: ADME, organism-based; conditions: in vivo; procedure, shortened: as §1
[17] = test system: Kidney; assay: Drug uptake in kidney of human LNCAP cells xenografted NCR nu/nu mouse at 0.19 to 0.36 MBq, iv at 6 hrs; format: ADME, organism-based; conditions: in vivo; procedure, shortened: as §1
[18] = test system: Blood; assay: Drug uptake in blood of human LNCAP cells xenografted NCR nu/nu mouse at 0.19 to 0.36 MBq, iv at 1 hr; format: ADME, organism-based; conditions: in vivo; procedure, shortened: as §1

Kp at 1 h [1]	Drug uptake ([2]; in vivo, 6 h)	Stability [3]	Stability [4]	Drug uptake [5]	Kp at 6 h [6]	Drug uptake [7]	Drug uptake [8]	Drug uptake [9]	Drug uptake [10]	Drug uptake [11]	Drug uptake [12]	Drug uptake [13]	tissue uptake at 6 h ([2]; NCR nu/nu, gall bladder, read-out: Drug uptake)	Drug uptake [14]	Drug uptake [15]	Drug uptake [16]	Drug uptake [17]	Drug uptake [18]	SMILES
10	Not Active	3 weeks	Stable	Not Active	3.4	Active	Active	Active	3.01 % ID/g	3.24 % ID/g									O=C(O)CC[C@H](NC(=O)N[C@@H](CCCCNC(=O)Cn1nnc(COCCOCCOCCOCCOCCOCCOCCOCCNc2ccc([N+](=O)[O-])cc2[N+](=O)[O-])c1[125I])C(=O)O)C(=O)O
											Active	Not Active							O=C(O)CC[C@H](NC(=O)N[C@@H](CCCCNC(=O)Cn1cc([125I])nn1)C(=O)O)C(=O)O
35					59			92.46 % ID/g	12.21 % ID/g	9.8 % ID/g			7.89 %ID/g	68.35 % ID/g	2.18 % ID/g	47.37 % ID/g	66.46 % ID/g	0.36 % ID/g	O=C(O)CC[C@H](NC(=O)N[C@@H](CCCCNC(=O)Cn1nnc([125I])c1CNc1ccc([N+](=O)[O-])cc1[N+](=O)[O-])C(=O)O)C(=O)O
